Data taken from ChEMBL document CHEMBL4513216, “Probing the Open Global Health Chemical Diversity Library for Multistage-Active Starting Points for Next-Generation Antimalarials” (ACS Infect Dis, 2020).

Test: Toxicity liver stage against HepG2, at 10uM
Assay type: cell-based
Design: test concentration 10 uM, cell line HepG2-A16-CD81EGFP
Conditions: human, HepG2-A16-CD81EGFP cells; read-out: INHIBITION
Method in brief: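 Uninfected HepG2-A16-CD81EGFP cells, 3 × 10^3 per well, 1536-well, plated on prespotted compound at 10 μM final, parasite-free screening media added to match infected plates; puromycin 10 μM positive, DMSO 0.5% negative; run in parallel with 48 h PbLuc assay at 37 °C, 5% CO2; viability by CellTiter-Glo luminescence, normalized to controls.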

Row | SMILES | cytotoxicity at 10 µM
1 | COCC(=O)N[C@H](C)c1onc(-c2ccccc2)c1C(=O)O | 0.179%
2 | O=C(NC[C@H]1OC[C@@H](NC2CCC(F)(F)CC2)[C@@H]1O)Nc1ccccc1 | 4.11%
3 | O=C(c1ccno1)N1CCOC[C@H](Oc2ccccc2)C1 | -5.25%
4 | CC[C@H]1CN(S(C)(=O)=O)CC[C@H]1CC(=O)NCCOC | 2.55%
5 | COCCCNc1c(-c2ccccc2)c(=O)c1=O | 0.409%
6 | O=C(O)Cn1ccc(=O)c2cc(F)ccc21 | -0.0342%
7 | O=C(COc1ccc(F)cc1)N1CCCSCC1CN1CCOCC1 (stereo not given) | -0.0603%
8 | CSc1ncccc1C(=O)NCCC(O)c1cc(C)oc1C (stereo not given) | 1.95%
9 | Cc1cccc(CN2C[C@@H]3CCCO[C@@H]3[C@H](Nc3ccccn3)C2)n1 | 0.939%
10 | COCCNC(=O)[C@H]1C[C@@H]2CCN(c3ncccn3)C[C@@H]2O1 | -0.785%
11 | Cc1ccc(N2CC[C@H]3OCC[C@@]3(C(=O)N3CCCO3)C2)nn1 | -1.22%
12 | COc1cc(CNc2ccccc2Cl)ccc1OCC(=O)O | 6.15%
13 | Cc1cncc(C2CCN(Cc3ccc(S(C)(=O)=O)cc3)CC2)n1 | -1.03%
14 | OCC(CO)N1CCCC(Cc2ccnc(Nc3ccccn3)c2)C1 (stereo not given) | -13.5%
15 | Cc1nn(C)c(C)c1NC(=O)CNc1cccc(CC(F)(F)F)c1 | -4.83%
16 | Cc1nc(C)c(CN(C)C2CCN(C(=O)OC(C)(C)C)CC2)s1 | 3.51%
17 | Cc1nn(C)c(C)c1CC(=O)NCc1ccnc(OC2CCCC2)c1 | -0.883%
18 | COc1ccc(CN2CCNC(=O)CC2)cc1SC(F)(F)F | 0.66%
19 | COCCC(Cc1cccc(Br)c1)C(N)=O (stereo not given) | 8.42%
20 | CCc1sc(C(=O)Nc2cnn(CCN(C)C)c2)cc1C | 7.9%
21 | Cc1nc(CN(C)C2CCN(Cc3cccc4cccnc34)C2)no1 (stereo not given) | -11.5%
22 | CC(C)=CCN1CCC(c2nnc(CN3CCN(C)CC3)n2C)CC1 | -7.54%
23 | O=C(Cn1ncc(N2CCNCC2)cc1=O)NCCc1ccc(F)cc1 | 0.342%

Row | SMILES | cytotoxicity at 10 µM
24 | O=C(CSc1ccccn1)N1CCC(OCc2cccnc2)CC1 | -3.84%
25 | c1ccc(CN2CCN(C3CCOC4(CCOCC4)C3)CC2)nc1 (stereo not given) | -0.971%
26 | O=C(O)c1ccccc1-c1c(-c2ccccc2)ncn1CC1CCCO1 (stereo not given) | 2.84%
27 | CCCN(CCc1ccccc1)c1ncnc2oc(C)nc12 | 8.74%
28 | c1cncc(OCc2nc(C3CC3)nn2-c2ccc3c(c2)OCCO3)c1 | 2.4%
29 | c1cc2c(cc1CN1CCCC3(CCOC3)C1)OCO2 (stereo not given) | 0.447%
30 | Cc1cc(NC(C)c2csc(C)n2)n2nc(C)c(C)c2n1 (stereo not given) | 5.32%
31 | CCc1ccc(CN(C)C(=O)c2cnc3c(c2)nc(N)n3CC)nc1 | -5.55%
32 | O=C(c1cc2ccccc2s1)N1CCC(C(=O)O)(n2cccn2)CC1 | 11.3%
33 | Cc1nn(C)c(C)c1CCC(=O)N1CCCOC(Cn2cccn2)C1 (stereo not given) | -2.86%
34 | COc1ccc(C2CC(=O)Nc3c2nc2n3CCCC2)cc1O (stereo not given) | -2.53%
35 | CC(C)c1nc(CN2CCCN(c3nccs3)CC2)no1 | -11.5%
36 | OC1(CN2CCOC(CNc3cccnn3)C2)CCCCC1 (stereo not given) | -4.67%
37 | Cc1nc(-c2ccsc2)ccc1C(=O)NCCCN1CCOCC1 | -13.9%
38 | CCc1n[nH]c(C2CN(C(=O)c3ccc(Cl)cn3)CCO2)n1 (stereo not given) | -18.3%
39 | CS(=O)(=O)NC1CCCN(C(=O)NCc2ccccc2Cl)C1 (stereo not given) | -12.8%
40 | CCn1cc(CN2CCCN(C(=O)c3cc(C)no3)CC2)cn1 | 3.22%
41 | Cc1cc(NC(=O)CCN2CCn3c(C)nnc3C2)no1 | 6.69%
42 | Cc1n[nH]c(=O)c2c(NC(=O)CN3CCOCC3C)oc(C)c12 (stereo not given) | -0.219%
43 | c1cc(OCc2ccc3c(c2)OCCO3)ccc1CNC1CC1 | -0.73%
44 | Cc1ccc(CN2CC[C@H]3[C@H](CC(Cn4cccn4)N3C)C2)s1 (stereo not given in full) | 6.66%
45 | O=C(CO)N1C[C@@H]2CC[C@H]1CN(C1Cc3ccccc3C1)C2 | -11.3%
